For test [1], the target named is Proto-oncogene tyrosine-protein kinase Src (Homo sapiens, UniProt P12931). Put plainly: Inhibition of human recombinant SRC. The essentials: (§1)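 Human kinases expressed in Sf9 cells via baculovirus as GST or His fusions and affinity purified. 33PanQinase assay in 60 mM HEPES-NaOH pH 7.5, 3 mM MgCl2, 3 mM MnCl2, 3 µM orthovanadate, 1.2 mM DTT, 1 µM [γ-33P]ATP, 1% DMSO; 30 °C, 80 min. Substrates: poly(Glu,Tyr) 4:1 for ERBB2, IGF1-R and SRC; poly(Ala,Glu,Lys,Tyr) 6:2:5:1 for FLT3. IC50 from 10 concentrations by scintillation counting.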

Test [2] concerns the target T1, Receptor-type tyrosine-protein kinase FLT3 (Homo sapiens, UniProt P36888).
T1 sequence (P36888 whole entry): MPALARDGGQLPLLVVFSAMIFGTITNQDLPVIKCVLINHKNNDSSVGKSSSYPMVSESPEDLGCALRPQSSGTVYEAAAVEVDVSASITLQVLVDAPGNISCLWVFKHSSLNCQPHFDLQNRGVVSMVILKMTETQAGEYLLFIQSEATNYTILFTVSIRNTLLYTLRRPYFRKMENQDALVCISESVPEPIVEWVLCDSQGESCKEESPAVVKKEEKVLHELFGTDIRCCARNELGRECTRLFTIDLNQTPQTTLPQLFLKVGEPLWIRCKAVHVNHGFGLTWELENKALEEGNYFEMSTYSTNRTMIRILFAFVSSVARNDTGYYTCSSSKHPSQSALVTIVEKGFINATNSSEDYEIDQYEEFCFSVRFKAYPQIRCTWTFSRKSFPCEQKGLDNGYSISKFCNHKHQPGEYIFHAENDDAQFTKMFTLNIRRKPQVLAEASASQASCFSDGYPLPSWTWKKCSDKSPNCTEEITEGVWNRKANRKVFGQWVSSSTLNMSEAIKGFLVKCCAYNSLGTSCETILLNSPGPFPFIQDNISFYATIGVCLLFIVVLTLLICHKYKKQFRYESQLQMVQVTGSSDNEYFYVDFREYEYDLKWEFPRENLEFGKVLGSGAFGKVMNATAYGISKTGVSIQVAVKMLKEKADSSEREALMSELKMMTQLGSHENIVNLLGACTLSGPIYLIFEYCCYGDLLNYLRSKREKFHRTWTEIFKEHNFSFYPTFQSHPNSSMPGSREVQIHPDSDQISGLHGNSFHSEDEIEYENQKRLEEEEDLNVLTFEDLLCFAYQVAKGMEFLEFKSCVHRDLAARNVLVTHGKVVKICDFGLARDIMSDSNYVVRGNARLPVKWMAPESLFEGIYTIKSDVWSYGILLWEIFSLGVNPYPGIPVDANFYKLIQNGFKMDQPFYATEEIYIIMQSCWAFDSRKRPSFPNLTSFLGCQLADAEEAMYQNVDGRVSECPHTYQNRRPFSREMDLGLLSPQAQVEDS
Briefly: Inhibition of human recombinant FLT3. The essentials: as §1

Test [3] concerns the target Vascular endothelial growth factor receptor 2 (Homo sapiens, UniProt P35968). Put plainly: Inhibition of human recombinant VEGFR2. The method, boiled down:
(§2)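 Recombinant human tyrosine kinases (EPHB4, TIE2, VEGF-R2, VEGF-R3), expressed in Sf9 insect cells as GST- or His-fusions, with poly(Glu,Tyr) 4:1 as substrate. Conditions: 1 µM [γ-33P]ATP, pH 7.5 HEPES buffer with Mg/Mn, DTT and vanadate, 30 °C for 80 min, 1% DMSO. Ten concentrations were tested and IC50 came from scintillation counting of incorporated 33P.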

Test [4] addresses Receptor tyrosine-protein kinase erbB-2 (Homo sapiens, UniProt P04626). Put plainly: Inhibition of human recombinant ERBB2. The essentials: as §1
Test [5] has as its target Insulin-like growth factor 1 receptor (Homo sapiens, UniProt P08069). Briefly: Inhibition of human recombinant IGF1R. The method, boiled down:
as §1

Test [6] concerns the target Angiopoietin-1 receptor (Homo sapiens, UniProt Q02763). Put plainly: Inhibition of human recombinant TIE2. The method, boiled down: as §2
Test [7] has as its target Casein kinase II subunit alpha (Homo sapiens, UniProt P68400). Put plainly: Inhibition of human recombinant CK2A1. The method, boiled down:
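Human kinases expressed in Sf9 cells by baculovirus as GST or His fusions and affinity purified. Radiometric 33PanQinase assay: 60 mM HEPES-NaOH pH 7.5, 3 mM MgCl2, 3 mM MnCl2, 3 µM orthovanadate, 1.2 mM DTT, 1 µM [γ-33P]ATP, 50-400 ng enzyme, 1% DMSO; 30 °C, 80 min. Substrates: B-Raf-VE, MEK1 KM; CDK2/CycA, histone H1; CK2-A1, casein; COT, autophosphorylation. IC50 from 10 concentrations; 33Pi incorporation by scintillation.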

Test [8] deals with Vascular endothelial growth factor receptor 3 (Homo sapiens, UniProt P35916). Briefly: Inhibition of human recombinant VEGFR3. The method, boiled down:
as §2

For test [9], the species on record is Homo sapiens. Put plainly: Induction of apoptosis in HDMEC assessed as cleaved caspase 3 at 1.3 uM after 24 hrs. The class given is functional. The essentials: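 HDMEC incubated 24 h with compound. Adherent cells and supernatant harvested together, stained with an antibody to cleaved caspase-3, and analysed by FACS as percent apoptotic cells. Three independent repeats.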

The species named for test [10] is Homo sapiens. Briefly: Antiangiogenic activity in VEGF-induced HLMEC assessed as sprouts per bead at 1.3 uM after 24 hrs by sprouting assay. It counts as functional. The essentials: (§3)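 HLMEC seeded on cytodex-3 microcarrier beads and embedded in 3D fibrinogen gel with 20 ng/mL VEGF plus compound at a final 1.3 or 2.6 µM (from 1 mM DMSO stock). Gel polymerised with 0.65 U/mL thrombin and overlaid with MCDB131, 5% FCS, 5% human serum and 200 U/mL Trasylol. Negative control: gel without growth factors. After 24 h, fixed in 1% PFA; sprouts per 50 beads counted microscopically. Triplicates per condition, n = 9 experiments.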

For test [11], the species on record is Homo sapiens. Briefly: Antiangiogenic activity in VEGF-induced HLMEC assessed as number of sprouts per bead at 2.6 uM after 24 hrs by sprouting assay. The class given is functional. The method, boiled down: as §3
The species named for test [12] is Homo sapiens. Briefly: Induction of apoptosis in HDMEC at 2.1 uM after 5 hrs. It counts as functional. The essentials: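 Positive-control condition: HDMEC treated 5 h at 2.1 µM. Adherent cells plus supernatant stained for cleaved caspase-3 and analysed by FACS as percent apoptotic cells. Repeated three times.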
Test [13] deals with Ephrin type-B receptor 4 (Homo sapiens, UniProt P54760). Briefly: Inhibition of human recombinant EPHB4. The essentials: as §2
Test [14] addresses Epidermal growth factor receptor (Homo sapiens, UniProt P00533). Put plainly: Inhibition of human recombinant EGFR.

Structures are written as SMILES. pIC50: −log10 of the molar value.

Vascular endothelial growth factor receptor 3, sequence (P35916 whole entry): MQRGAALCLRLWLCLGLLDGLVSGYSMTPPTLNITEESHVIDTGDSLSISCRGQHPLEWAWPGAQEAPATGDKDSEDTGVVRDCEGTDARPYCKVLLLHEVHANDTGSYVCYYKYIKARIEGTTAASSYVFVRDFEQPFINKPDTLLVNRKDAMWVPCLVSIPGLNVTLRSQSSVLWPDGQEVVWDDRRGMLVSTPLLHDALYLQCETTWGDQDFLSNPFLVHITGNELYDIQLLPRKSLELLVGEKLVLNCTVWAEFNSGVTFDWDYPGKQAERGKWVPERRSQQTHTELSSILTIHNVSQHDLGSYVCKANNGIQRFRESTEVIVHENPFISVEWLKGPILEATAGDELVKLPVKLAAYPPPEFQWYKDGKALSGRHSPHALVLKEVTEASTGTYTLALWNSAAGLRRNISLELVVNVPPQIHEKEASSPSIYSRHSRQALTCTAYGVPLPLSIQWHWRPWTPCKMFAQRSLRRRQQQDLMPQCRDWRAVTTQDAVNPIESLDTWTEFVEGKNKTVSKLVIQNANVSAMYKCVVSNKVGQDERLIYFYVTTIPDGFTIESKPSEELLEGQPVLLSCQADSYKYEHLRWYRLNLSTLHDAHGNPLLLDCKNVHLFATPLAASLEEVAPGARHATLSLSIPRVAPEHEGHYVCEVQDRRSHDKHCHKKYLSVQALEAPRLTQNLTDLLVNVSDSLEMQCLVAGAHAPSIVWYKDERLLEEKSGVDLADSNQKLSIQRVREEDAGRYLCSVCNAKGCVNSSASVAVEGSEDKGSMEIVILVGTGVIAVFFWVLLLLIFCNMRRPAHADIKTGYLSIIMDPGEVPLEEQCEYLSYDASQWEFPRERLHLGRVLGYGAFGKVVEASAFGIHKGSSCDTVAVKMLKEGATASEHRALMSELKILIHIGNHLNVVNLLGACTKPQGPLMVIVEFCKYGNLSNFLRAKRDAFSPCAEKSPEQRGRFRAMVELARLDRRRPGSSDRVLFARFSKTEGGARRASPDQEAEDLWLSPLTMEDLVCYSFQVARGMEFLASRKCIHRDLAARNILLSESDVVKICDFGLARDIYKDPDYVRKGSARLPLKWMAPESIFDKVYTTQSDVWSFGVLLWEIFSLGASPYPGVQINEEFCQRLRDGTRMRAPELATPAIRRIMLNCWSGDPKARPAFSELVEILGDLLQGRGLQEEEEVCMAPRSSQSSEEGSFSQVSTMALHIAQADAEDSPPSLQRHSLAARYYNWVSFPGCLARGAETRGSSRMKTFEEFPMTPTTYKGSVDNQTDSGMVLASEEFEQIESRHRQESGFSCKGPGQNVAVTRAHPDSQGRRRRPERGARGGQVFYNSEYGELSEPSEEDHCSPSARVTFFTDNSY
Insulin-like growth factor 1 receptor, sequence (P08069 31-736 limits assumed): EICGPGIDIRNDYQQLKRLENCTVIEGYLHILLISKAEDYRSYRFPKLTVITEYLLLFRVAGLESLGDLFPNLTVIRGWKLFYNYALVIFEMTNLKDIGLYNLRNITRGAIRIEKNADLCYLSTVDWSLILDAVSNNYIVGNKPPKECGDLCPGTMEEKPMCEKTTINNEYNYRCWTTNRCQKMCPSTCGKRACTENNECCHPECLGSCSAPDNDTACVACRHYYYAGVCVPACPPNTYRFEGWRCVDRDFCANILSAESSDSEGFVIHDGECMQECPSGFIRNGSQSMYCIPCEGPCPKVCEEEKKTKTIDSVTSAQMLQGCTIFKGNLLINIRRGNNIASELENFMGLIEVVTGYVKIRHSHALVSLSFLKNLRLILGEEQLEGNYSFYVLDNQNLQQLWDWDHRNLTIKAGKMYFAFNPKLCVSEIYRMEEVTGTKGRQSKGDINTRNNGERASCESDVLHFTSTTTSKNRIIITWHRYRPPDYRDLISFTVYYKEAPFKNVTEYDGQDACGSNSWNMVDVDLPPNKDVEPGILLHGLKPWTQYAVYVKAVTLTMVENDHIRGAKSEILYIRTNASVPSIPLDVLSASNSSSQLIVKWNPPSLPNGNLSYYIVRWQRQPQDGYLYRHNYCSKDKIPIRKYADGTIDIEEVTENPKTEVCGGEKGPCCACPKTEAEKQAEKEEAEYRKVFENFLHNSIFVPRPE
Insulin-like growth factor 1 receptor, sequence (P08069 741-1367 limits assumed): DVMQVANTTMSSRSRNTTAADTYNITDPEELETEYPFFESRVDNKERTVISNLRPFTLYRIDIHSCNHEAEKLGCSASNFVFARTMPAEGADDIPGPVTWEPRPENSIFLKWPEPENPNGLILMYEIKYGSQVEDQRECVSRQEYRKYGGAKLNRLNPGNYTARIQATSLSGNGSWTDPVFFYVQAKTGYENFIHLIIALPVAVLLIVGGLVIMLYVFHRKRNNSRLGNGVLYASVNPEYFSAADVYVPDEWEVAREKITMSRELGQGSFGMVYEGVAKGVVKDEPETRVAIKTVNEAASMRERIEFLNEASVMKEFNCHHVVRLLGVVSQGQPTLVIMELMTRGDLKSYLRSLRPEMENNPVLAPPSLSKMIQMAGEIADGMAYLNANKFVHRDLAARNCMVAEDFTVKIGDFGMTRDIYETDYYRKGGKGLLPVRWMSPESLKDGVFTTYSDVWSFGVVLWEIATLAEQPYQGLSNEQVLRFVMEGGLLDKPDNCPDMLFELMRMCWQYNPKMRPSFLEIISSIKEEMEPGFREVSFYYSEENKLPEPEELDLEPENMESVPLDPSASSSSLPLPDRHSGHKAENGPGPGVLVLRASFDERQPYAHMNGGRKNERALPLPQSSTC
Angiopoietin-1 receptor, sequence (Q02763 whole entry): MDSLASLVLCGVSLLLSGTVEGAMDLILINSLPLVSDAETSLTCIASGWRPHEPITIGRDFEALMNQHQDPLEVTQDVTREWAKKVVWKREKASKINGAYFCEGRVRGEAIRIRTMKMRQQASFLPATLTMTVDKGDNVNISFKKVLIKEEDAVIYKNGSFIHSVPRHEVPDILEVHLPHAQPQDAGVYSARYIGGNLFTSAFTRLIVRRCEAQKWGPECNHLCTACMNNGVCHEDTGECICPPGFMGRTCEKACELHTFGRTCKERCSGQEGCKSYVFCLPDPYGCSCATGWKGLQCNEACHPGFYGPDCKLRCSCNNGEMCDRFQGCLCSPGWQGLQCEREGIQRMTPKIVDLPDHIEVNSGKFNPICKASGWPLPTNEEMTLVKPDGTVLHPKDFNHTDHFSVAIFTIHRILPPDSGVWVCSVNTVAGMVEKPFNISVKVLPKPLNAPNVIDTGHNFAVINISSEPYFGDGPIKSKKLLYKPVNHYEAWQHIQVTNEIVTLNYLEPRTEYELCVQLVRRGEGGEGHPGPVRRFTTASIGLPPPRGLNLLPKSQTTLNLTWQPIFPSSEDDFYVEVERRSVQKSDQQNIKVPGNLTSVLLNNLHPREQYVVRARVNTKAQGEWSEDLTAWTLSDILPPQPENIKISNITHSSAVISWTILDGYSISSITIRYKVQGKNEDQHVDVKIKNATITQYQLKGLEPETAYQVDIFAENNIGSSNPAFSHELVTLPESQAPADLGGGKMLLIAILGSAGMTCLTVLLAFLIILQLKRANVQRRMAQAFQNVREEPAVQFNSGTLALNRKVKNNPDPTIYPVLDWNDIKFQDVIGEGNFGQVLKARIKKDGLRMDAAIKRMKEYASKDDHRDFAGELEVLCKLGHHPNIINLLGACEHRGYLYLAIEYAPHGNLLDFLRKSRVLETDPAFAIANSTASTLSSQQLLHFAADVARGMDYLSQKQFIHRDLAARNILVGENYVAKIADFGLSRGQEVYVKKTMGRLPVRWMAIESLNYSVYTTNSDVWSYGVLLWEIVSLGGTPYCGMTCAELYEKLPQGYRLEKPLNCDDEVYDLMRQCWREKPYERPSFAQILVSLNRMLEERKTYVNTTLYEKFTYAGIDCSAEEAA
Proto-oncogene tyrosine-protein kinase Src, sequence (P12931 2-536 limits assumed): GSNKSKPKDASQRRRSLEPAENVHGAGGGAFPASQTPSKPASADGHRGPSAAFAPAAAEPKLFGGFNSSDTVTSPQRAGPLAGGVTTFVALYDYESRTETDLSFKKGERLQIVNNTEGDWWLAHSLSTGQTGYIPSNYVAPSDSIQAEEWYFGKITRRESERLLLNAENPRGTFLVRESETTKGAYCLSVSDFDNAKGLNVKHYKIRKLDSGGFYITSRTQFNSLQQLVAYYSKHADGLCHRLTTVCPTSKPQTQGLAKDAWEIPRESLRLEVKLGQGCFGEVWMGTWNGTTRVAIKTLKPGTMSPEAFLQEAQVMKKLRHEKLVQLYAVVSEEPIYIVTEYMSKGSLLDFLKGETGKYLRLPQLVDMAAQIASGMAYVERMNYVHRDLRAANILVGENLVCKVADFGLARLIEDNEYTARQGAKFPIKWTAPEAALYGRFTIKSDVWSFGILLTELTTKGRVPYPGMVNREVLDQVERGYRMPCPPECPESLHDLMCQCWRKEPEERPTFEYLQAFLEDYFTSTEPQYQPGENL
Casein kinase II subunit alpha, sequence (P68400 whole entry, the tested form may be a part): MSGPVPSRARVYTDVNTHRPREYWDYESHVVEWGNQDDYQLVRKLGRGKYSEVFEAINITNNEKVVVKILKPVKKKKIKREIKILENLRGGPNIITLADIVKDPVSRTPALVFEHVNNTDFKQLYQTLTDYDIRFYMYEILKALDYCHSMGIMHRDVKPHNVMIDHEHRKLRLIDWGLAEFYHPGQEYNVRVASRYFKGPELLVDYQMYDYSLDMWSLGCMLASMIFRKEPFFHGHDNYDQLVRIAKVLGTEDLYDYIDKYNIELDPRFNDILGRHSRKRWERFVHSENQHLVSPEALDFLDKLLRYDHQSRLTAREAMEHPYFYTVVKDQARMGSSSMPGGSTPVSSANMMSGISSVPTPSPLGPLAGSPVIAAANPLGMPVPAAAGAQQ

`COc1cc(C2=C(c3cn(COCc4ccccc4)c4ccccc34)CNC2=O)cc(OC)c1OC`: the pIC50 in test [1] was 5.04; in test [2], 4.44; in test [3], 5.80; in [4], 4.44; in test [5], 4.74; in test [6], 4.96. Moreover, the pIC50 in test [7] was under 4.30; in test [8] it was 5.77.

Take `COc1cc(C2=C(c3c[nH]c4ccccc34)C(=O)NC2=O)cc(OC)c1OC` [MALEIMIDE]: the results for the Activity in test [9] and in test [11] were 22.4% and 0.48, respectively. The inhibition in test [10] worked out at 81%.

Regarding `CN[C@@H]1C[C@H]2O[C@@](C)([C@@H]1OC)n1c3ccccc3c3c4c(c5c6ccccc6n2c5c31)C(=O)NC4`, the Activity in [12] turned out to be 63.9%.

`COc1cc(C2=C(c3cn(COCC[Si](C)(C)C)c4ccccc34)CNC2=O)cc(OC)c1OC`: the negative logarithm of the IC50 (pIC50) was 4.36 in [13]; 5.35 in test [1]; 4.47 in test [2]; 5.51 in test [3]; 4.66 in test [14]; 5.06 in test [5]. For the same compound, the pIC50 in [6] is 4.59; in [8], 5.25. The inhibition in test [10] came out at 30%.

(Values after ChEMBL document CHEMBL1157465, “Design, synthesis, and biological evaluation of novel 3-aryl-4-(1H-indole-3yl)-1,5-dihydro-2H-pyrrole-2-ones as vascular endothelial growth factor receptor (VEGF-R) inhibitors” (J Med Chem, 2008).)
